ChEMBL document CHEMBL3853330, “Exploring the N-Terminal Region of C-X-C Motif Chemokine 12 (CXCL12): Identification of Plasma-Stable Cyclic Peptides As Novel, Potent C-X-C Chemokine Receptor Type 4 (CXCR4) Antagonists” (J Med Chem, 2016)
Active and inactive are the calls of the source. The calls are words filed in the database; no cut-off is given here. Positions of bridges follow the written chain, without caps; N, C: chain ends. Residues, ends and D or L forms follow the SMILES beside them.

Legend:
[1] = biological target: T1, C-X-C chemokine receptor type 4 (Homo sapiens, UniProt P61073); assay: Inhibition of PE-conjugated-12G5 anti-CXCR4 antibody binding to CXCR4 in human CEM-CCRF cells preincubated for 30 mins followed by antibody addition by FACS Canto II cytofluorometric analysis; format: cell-based
[2] = Metabolic stability in human plasma after 180 mins by ESI-RP-HPLC analysis; format: ADME, cell-free; conditions: 3 h
Procedure, shortened: (§1)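 Peptide (1 mg/mL in water) was mixed 1:1 with prewarmed (37 °C) human plasma diluted to 50% in water. Aliquots were taken at 0, 30, 60, 120 and 180 min and quenched with 1% TFA in acetonitrile. After centrifugation, supernatants were run on C18 HPLC-ESI-MS with a 10–90% ACN gradient (0.1% TFA) over 20 min. Relative levels came from A230 peak integration.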

[3] = biological target: T1, C-X-C chemokine receptor type 4; assay: Inhibition of GFP-tagged CXCR4 (unknown origin) internalization expressed in human HCT116 cells assessed as reduction in vesicle size at 0.1 uM pre-incubated for 45 mins followed by CXCL12 addition measured after 45 mins by alpha-tubulin/alexa fluor594/DAPI staining based confocal microscopic analysis; format: cell-based; conditions: HCT-116
Procedure, shortened: (§2)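 HCT116 cells were stably transfected with GFP-CXCR4, grown 1 day on coverslips in DMEM/10% FBS, then equilibrated in DMEM with 0.5% BSA. Cells got peptide (0.1 μM) for 45 min at 37 °C, then CXCL12 for 45 min at 37 °C. They were fixed in 4% formaldehyde, permeabilized with 0.1% Triton, and stained for α-tubulin (Alexa Fluor 594) and DAPI. Confocal microscopy assessed membrane fluorescence and intracellular vesicles.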

[4] = Drug metabolism in human plasma after 30 mins by ESI-RP-HPLC analysis; format: ADME, cell-free; conditions: read-out: Drug metabolism
[5] = biological target: T1, C-X-C chemokine receptor type 4; assay: Antagonist activity at CXCR4 in human HT29 cells assessed as suppression of CXCL12 dependent cell migration at 0.0001 to 10 uM in presence of CXCL12 by H/E staining based microscopic analysis; conditions: HT-29
Procedure, shortened: (§3)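 Transwell migration assay: inserts with 5 μm pores for CEM cells and 8 μm pores for HT29 cells, membranes precoated with human collagen type I/III and fibronectin (20 μg/mL each). 2 × 10^5 cells went in the upper chamber in medium with 1% BSA plus peptide, and 100 ng/mL CXCL12 in the lower chamber, for 18 h. Migrated cells were H&E-stained and counted in 10 fields. Migration index was taken against BSA-only medium.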

[6] = biological target: T1, C-X-C chemokine receptor type 4; assay: Inhibition of CXCR4 in human CEM cells assessed as suppression of CXCL12-dependent cell migration after 18 hrs in presence of CXCL12 by H/E staining based microscopic analysis; conditions: CCRF-CEM; procedure, shortened: as §3
[7] = Drug metabolism in human plasma assessed as cyclic pentapeptide cyclo[Cys-Arg-Phe-Phe-Cys] metabolite formation after 120 mins by ESI-RP-HPLC analysis; format: ADME, cell-free; conditions: 2 h; procedure, shortened: as §1
[8] = biological target: T1, C-X-C chemokine receptor type 4; assay: Inhibition of CXCR4 in human serum starved CEM cells assessed as suppression of CXCL12-dependent ERK phosphorylation at 0.001 to 0.1 uM after 2 to 20 mins in presence of CXCL12 by H/E staining based microscopic analysis; format: cell-based; conditions: CCRF-CEM, in the assay text read “immunoblotting” for “H/E staining based microscopic analysis”
Procedure, shortened: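 Serum-starved CEM cells were stimulated with CXCL12 (100 ng/mL) in the presence of peptide. Lysates were made in Hepes pH 7.5/Triton X-100 buffer with protease and phosphatase inhibitors and immunoblotted for p-ERK and ERK2. Induction is the ratio of p-ERK with CXCL12 to p-ERK under serum-free conditions.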

[9] = biological target: T1, C-X-C chemokine receptor type 4; assay: Inhibition of GFP-tagged CXCR4 (unknown origin) internalization expressed in human HCT116 cells at 0.1 uM pre-incubated for 45 mins followed by CXCL12 addition measured after 45 mins by alpha-tubulin/alexa fluor594/DAPI staining based confocal microscopic analysis; format: cell-based; conditions: HCT-116; procedure, shortened: as §2
[10] = biological target: T1, C-X-C chemokine receptor type 4; assay: Inhibition of 12G5 anti-CXCR4 antibody binding to CXCR4 in human HT29 cells preincubated for 30 mins followed by antibody addition by FACS Canto II cytofluorometric analysis; format: cell-based, HT-29
[11] = Metabolic stability in human plasma assessed as compound degradation after 60 mins by ESI-RP-HPLC analysis; format: ADME, cell-free; conditions: read-out: Drug degradation; procedure, shortened: as §1
[12] = Drug level in human plasma treated with (4R,7S,10S,13S,16R)-16-amino-7,10-dibenzyl-13-(3-guanidinopropyl)-6,9,12,15-tetraoxo-1,2-dithia-5,8,11,14-tetraazacycloheptadecane-4-carboxylic acid after 2 hrs by ESI-RP-HPLC analysis; format: ADME; procedure, shortened: as §1

T1 sequence (P61073 whole entry): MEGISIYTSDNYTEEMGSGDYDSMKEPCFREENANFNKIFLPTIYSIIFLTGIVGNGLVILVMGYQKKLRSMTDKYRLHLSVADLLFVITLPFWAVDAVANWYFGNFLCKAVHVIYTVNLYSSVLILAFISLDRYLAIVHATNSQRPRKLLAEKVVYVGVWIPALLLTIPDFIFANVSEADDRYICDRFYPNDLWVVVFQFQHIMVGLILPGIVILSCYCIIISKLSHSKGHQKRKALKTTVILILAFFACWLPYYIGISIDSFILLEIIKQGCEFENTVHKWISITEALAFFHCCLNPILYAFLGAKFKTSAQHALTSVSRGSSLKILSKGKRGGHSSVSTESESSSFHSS

For `CC(=O)N[C@@H](CCCNC(=N)N)C(=O)N[C@@H](C)C(=O)N[C@H]1CSSC[C@@H](C(=O)O)NC(=O)[C@H](Cc2ccccc2)NC(=O)[C@H](Cc2ccccc2)NC(=O)[C@H](CCCNC(=N)N)NC1=O`, the IC50 [1] was 0.131 µM and the Stability [2] was “Stable”.
`CC(=O)N[C@@H](CCCNC(=N)N)C(=O)N[C@@H](C)C(=O)N[C@@H]1CSSC[C@@H](C(=O)O)NC(=O)[C@H](Cc2ccccc2)NC(=O)[C@H](C)NC(=O)[C@H](CCCNC(=N)N)NC1=O` showed an IC50 [1] of over 10 µM.
Work on `CC(=O)N[C@@H](CCCNC(=N)N)C(=O)N[C@H](C)C(=O)N[C@H]1CSSC[C@@H](C(=O)O)NC(=O)[C@H](Cc2ccccc2)NC(=O)[C@H](Cc2ccccc2)NC(=O)[C@H](CCCNC(=N)N)NC1=O` yielded an IC50 [1] of over 10 µM.
In the case of `CC(=O)N[C@@H](CCCNC(=N)N)C(=O)N[C@@H](C)C(=O)N[C@@H]1CSSC[C@@H](C(=O)O)NC(=O)[C@H](Cc2ccccc2)NC(=O)[C@H](Cc2ccccc2)NC(=O)[C@H](C)NC1=O`, the IC50 [1] is reported as over 10 µM.
Work on `CC(=O)N[C@@H](C)C(=O)N[C@@H](C)C(=O)N[C@@H]1CSSC[C@@H](C(=O)O)NC(=O)[C@H](Cc2ccccc2)NC(=O)[C@H](Cc2ccccc2)NC(=O)[C@H](CCCNC(=N)N)NC1=O` yielded an IC50 [1] of over 10 µM.
`CC(=O)N[C@@H](CCCNC(=N)N)C(=O)N[C@@H](C)C(=O)N[C@H]1CSSC[C@@H](C(=O)O)NC(=O)[C@H](Cc2ccccc2)NC(=O)[C@H](Cc2ccccc2)NC(=O)[C@@H](CCCNC(=N)N)NC1=O` gave an IC50 [1] of over 10 µM.
Work on `CC(=O)N[C@@H](CCCNC(=N)N)C(=O)N[C@@H](C)C(=O)N[C@H]1CSSC[C@@H](C(=O)O)NC(=O)[C@H](Cc2ccccc2)NC(=O)[C@@H](Cc2ccccc2)NC(=O)[C@H](CCCNC(=N)N)NC1=O` yielded an IC50 [1] of over 10 µM.
In the case of `CC(=O)N[C@H](CCCNC(=N)N)C(=O)N[C@@H](C)C(=O)N[C@H]1CSSC[C@@H](C(=O)O)NC(=O)[C@H](Cc2ccccc2)NC(=O)[C@H](Cc2ccccc2)NC(=O)[C@H](CCCNC(=N)N)NC1=O`, the IC50 [1] is reported as over 10 µM.
With `C[C@H](NC(=O)[C@@H](N)CCCNC(=N)N)C(=O)N[C@H]1CSSC[C@@H](C(=O)O)NC(=O)[C@H](Cc2ccccc2)NC(=O)[C@H](Cc2ccccc2)NC(=O)[C@H](CCCNC(=N)N)NC1=O` (H-RACRFFC-OH; disulfide 3-7) the inhibition [3] was “Active”, the IC50 [1] was 6.2 µM and the metabolised at 0.5 h [4] was 30%. For the same compound, the inhibition [5] was “Active”, the inhibition [6] was “Active” and the Drug metabolism [7] was “Metabolite_Detected”. For the same compound, the inhibition [8] was “Active”, the inhibition [9] was “Active” and the IC50 [10] was 5.2 µM. The metabolised at 1 h [11] was 50%.
Compound `CC(=O)N[C@@H](CCCNC(=N)N)C(=O)N[C@@H](C)C(=O)N[C@H]1CSSC[C@@H](C(N)=O)NC(=O)[C@H](Cc2ccccc2)NC(=O)[C@H](Cc2ccccc2)NC(=O)[C@H](CCCNC(=N)N)NC1=O` (Ac-RACRFFC-NH2; disulfide 3-7) has an IC50 [1] of 1.23 µM.
`CC(=O)N[C@@H](CCCNC(=N)N)C(=O)N[C@@H](C)C(=O)N[C@H]1CSSC[C@@H](C(=O)O)NC(=O)[C@@H](Cc2ccccc2)NC(=O)[C@H](Cc2ccccc2)NC(=O)[C@H](CCCNC(=N)N)NC1=O` gave an IC50 [1] of over 10 µM.
For `C[C@H](NC(=O)[C@@H](N)CCCNC(=N)N)C(=O)N[C@H]1CSSC[C@@H](C(N)=O)NC(=O)[C@H](Cc2ccccc2)NC(=O)[C@H](Cc2ccccc2)NC(=O)[C@H](CCCNC(=N)N)NC1=O` (H-RACRFFC-NH2; disulfide 3-7), the IC50 [1] was 5.9 µM.
`CC(=O)N[C@@H](CCCNC(=N)N)C(=O)N[C@@H](C)C(=O)N[C@@H]1CSSC[C@@H](C(=O)O)NC(=O)[C@H](C)NC(=O)[C@H](Cc2ccccc2)NC(=O)[C@H](CCCNC(=N)N)NC1=O` showed an IC50 [1] of over 10 µM.
With `CC(=O)N[C@@H](CCCNC(=N)N)C(=O)N[C@@H](C)C(=O)N[C@H]1CSSC[C@H](C(=O)O)NC(=O)[C@H](Cc2ccccc2)NC(=O)[C@H](Cc2ccccc2)NC(=O)[C@H](CCCNC(=N)N)NC1=O` the IC50 [1] was 5.9 µM.
With `N=C(N)NCCC[C@@H]1NC(=O)[C@@H](N)CSSC[C@@H](C(=O)O)NC(=O)[C@H](Cc2ccccc2)NC(=O)[C@H](Cc2ccccc2)NC1=O` (H-CRFFC-OH; disulfide 1-5) the Drug uptake [12] was “Active”.
For `CC(=O)N[C@@H](CCCNC(=N)N)C(=O)N[C@@H](C)C(=O)N[C@@H]1CSSC[C@@H](C(=O)O)NC(=O)[C@H](Cc2ccccc2)NC(=O)[C@H](Cc2ccccc2)NC(=O)[C@H](CCCNC(=N)N)NC1=O`, the inhibition [3] was “Active”, the IC50 [1] was 0.053 µM and the inhibition [5] was “Active”. The inhibition [6] was “Active”, the Stability [2] was “Stable” and the inhibition [8] was “Active”. The inhibition [9] was “Active” and the IC50 [10] was 0.064 µM.
